{"source": "ChEMBL document CHEMBL3351225", "about": "“Design, synthesis, and structure-activity and structure-pharmacokinetic relationship studies of novel [6,6,5] tricyclic fused oxazolidinones leading to the discovery of a potent, selective, and orally bioavailable FXa inhibitor” (J Med Chem, 2014)", "key": {"V79": {"tested_on": "V79", "test": "Toxicity in Chinese hamster V79 cells by micronucleus Assay", "assay_type": "cell-based, Cricetulus griseus"}, "[1]": {"test": "Tmax in Beagle dog at 1 mg/kg, po", "assay_type": "ADME, organism-based, Canis lupus familiaris", "set-up": "dose 1 mg/kg, route oral", "settings": "in vivo", "procedure,_shortened": "(§1)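 Male dogs, three per group. Dosed orally at 1 mg/kg or by intravenous infusion at 0.5 mg/kg. Vehicle was 5% DMSO + 5% Tween-80 in 90% saline, or 10% DMSO + 10% Tween-80 + 80% PEG400 for the reference drug. Foreleg blood samples were quantified by LC-MS. Parameters came from noncompartmental analysis of mean plasma concentrations.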"}, "[2]": {"test": "AUC (0 to infinity) in Sprague-Dawley rat at 3 mg/kg, iv", "assay_type": "ADME, organism-based", "set-up": "time infinity, dose 3 mg/kg, route intravenous", "settings": "plasma", "procedure,_shortened": "(§2)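 Male Sprague-Dawley rats, 200−220 g, four per group. Vehicle was 5% DMSO + 5% Tween-80 in 90% saline. The reference drug was given in 10% DMSO + 10% Tween-80 + 80% PEG400 (40% solution in saline). Serial retrobulbar vein samples were quantified by LC-MS. Parameters came from noncompartmental analysis of mean plasma concentrations.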"}, "Rattus norvegicus [3]": {"tested_on": "Rattus norvegicus", "test": "Toxicity in rat assessed as induction of behavioral changes at 50 mg/kg, po dosed once daily for 2 weeks", "assay_type": "organism-based", "set-up": "dose 50 mg/kg, route oral", "settings": "in vivo, 336 h", "procedure,_shortened": "(§3)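 Subacute toxicity in rats: oral dosing once daily for 2 weeks at 50 mg/kg (medium) or 100 mg/kg (high). Behavior, body weight, food intake, organ coefficients and survival rate were monitored.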"}, "Rattus norvegicus [4]": {"tested_on": "Rattus norvegicus", "test": "Toxicity in rat assessed as induction of body weight changes at 50 mg/kg, po dosed once daily for 2 weeks", "assay_type": "organism-based", "set-up": "dose 50 mg/kg, route oral", "settings": "in vivo, 336 h", "procedure,_shortened": "as §3"}, "Coagulation factor IX": {"target": "Coagulation factor IX (Homo sapiens, UniProt P00740)", "sequence (P00740 47-191 limits assumed)": "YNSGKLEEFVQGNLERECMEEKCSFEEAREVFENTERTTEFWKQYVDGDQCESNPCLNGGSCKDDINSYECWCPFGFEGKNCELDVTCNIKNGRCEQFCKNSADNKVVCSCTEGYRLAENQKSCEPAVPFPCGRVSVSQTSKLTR", "sequence (P00740 227-461 limits assumed)": "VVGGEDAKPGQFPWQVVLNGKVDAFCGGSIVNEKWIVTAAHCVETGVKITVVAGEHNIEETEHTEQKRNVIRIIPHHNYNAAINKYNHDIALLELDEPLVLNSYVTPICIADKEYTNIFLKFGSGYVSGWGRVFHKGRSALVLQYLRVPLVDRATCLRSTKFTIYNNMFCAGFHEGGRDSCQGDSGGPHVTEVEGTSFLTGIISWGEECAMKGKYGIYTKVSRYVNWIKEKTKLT", "test": "Inhibition of human factor 9a using CH3SO2-(D)CHG Gly-Arg-pNA, Biophen-CS51 chromogenic substrate"}, "[5]": {"test": "AUC (0 to infinity) in Beagle dog at 1 mg/kg, po", "assay_type": "ADME, organism-based, Canis lupus familiaris", "set-up": "time infinity, dose 1 mg/kg, route oral", "settings": "plasma", "procedure,_shortened": "as §1"}, "[6]": {"test": "AUC (0 to infinity) in Sprague-Dawley rat at 10 mg/kg, po", "assay_type": "ADME, organism-based", "set-up": "time infinity, dose 10 mg/kg, route oral", "settings": "plasma", "procedure,_shortened": "as §2"}, "[7]": {"test": "Elimination half life in Beagle dog at 1 mg/kg, po", "assay_type": "ADME, organism-based, Canis lupus familiaris", "set-up": "dose 1 mg/kg, route oral", "settings": "in vivo", "procedure,_shortened": "as §1"}, "Rattus norvegicus [8]": {"tested_on": "Rattus norvegicus", "test": "Toxicity in rat assessed as induction of behavioral changes at 100 mg/kg, po dosed once daily for 2 weeks", "assay_type": "organism-based", "set-up": "dose 100 mg/kg, route oral", "settings": "in vivo, 336 h", "procedure,_shortened": "as §3"}, "Rattus norvegicus [9]": {"tested_on": "Rattus norvegicus", "test": "Antithrombotic activity in rat model of arteriovenous shunt-induced thrombosis assessed as reduction in thrombus formation dosed orally 60 mins before shunt opening", "settings": "po"}, "Coagulation factor VII": {"target": "T1, Coagulation factor VII (Homo sapiens, UniProt P08709)", "T1 sequence (P08709 whole entry)": "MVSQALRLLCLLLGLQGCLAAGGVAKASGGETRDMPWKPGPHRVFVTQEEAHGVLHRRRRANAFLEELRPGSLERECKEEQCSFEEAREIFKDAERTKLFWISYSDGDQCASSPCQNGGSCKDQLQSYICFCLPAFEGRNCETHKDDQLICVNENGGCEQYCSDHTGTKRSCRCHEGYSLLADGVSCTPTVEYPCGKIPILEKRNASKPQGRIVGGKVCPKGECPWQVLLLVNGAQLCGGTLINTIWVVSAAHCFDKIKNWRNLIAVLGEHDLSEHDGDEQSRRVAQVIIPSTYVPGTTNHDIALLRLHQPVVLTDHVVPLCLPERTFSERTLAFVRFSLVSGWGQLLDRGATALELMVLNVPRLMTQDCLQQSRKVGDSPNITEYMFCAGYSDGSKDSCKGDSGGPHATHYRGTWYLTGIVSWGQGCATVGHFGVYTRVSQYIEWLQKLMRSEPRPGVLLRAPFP", "test": "Inhibition of human factor 7a using S-2366 chromogenic substrate", "procedure,_shortened": "(§4)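 Human enzyme and inhibitor were premixed and preincubated, then the chromogenic substrate was added. Substrate levels: 300 μM S-2765 (FXa, trypsin); 200 μM S-2366 (FIIa); 2 mM S-2366 (FVIIa, FXIa). pNA release was monitored continuously at 405 nm for 20 min at 37 °C. IC50 was obtained by nonlinear regression.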"}, "Coagulation factor X": {"target": "Coagulation factor X (Homo sapiens, UniProt P00742)", "sequence (P00742 41-179 limits assumed)": "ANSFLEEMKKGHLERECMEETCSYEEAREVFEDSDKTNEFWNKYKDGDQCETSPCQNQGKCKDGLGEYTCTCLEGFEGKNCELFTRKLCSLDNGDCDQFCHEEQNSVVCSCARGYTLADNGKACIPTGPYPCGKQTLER", "sequence (P00742 235-488 limits assumed)": "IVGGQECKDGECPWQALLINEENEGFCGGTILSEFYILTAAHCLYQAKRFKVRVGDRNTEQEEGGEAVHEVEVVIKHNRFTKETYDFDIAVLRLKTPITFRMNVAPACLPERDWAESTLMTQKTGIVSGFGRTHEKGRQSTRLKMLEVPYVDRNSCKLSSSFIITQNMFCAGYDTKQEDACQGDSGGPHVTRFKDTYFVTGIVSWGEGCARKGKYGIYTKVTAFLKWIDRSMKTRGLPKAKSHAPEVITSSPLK", "test": "Inhibition of human factor 10a using N-Z-D-Arg-Gly-Arg-pNA, S-2765 chromogenic substrate"}, "Rattus norvegicus [10]": {"tested_on": "Rattus norvegicus", "test": "Toxicity in rat assessed as induction of body weight changes at 100 mg/kg, po dosed once daily for 2 weeks", "assay_type": "organism-based", "set-up": "dose 100 mg/kg, route oral", "settings": "in vivo, 336 h", "procedure,_shortened": "as §3"}, "Prothrombin": {"target": "Prothrombin (Homo sapiens, UniProt P00734)", "test": "Inhibition of human factor 2a using L-pyro-Glu-Pro-ArgpNA, S-2366 chromogenic substrate", "procedure,_shortened": "as §4"}, "[11]": {"test": "Oral bioavailability in Beagle dog at 1 mg/kg", "assay_type": "ADME, organism-based, Canis lupus familiaris", "settings": "in vivo", "procedure,_shortened": "as §1"}, "Cytochrome P450 2C9": {"target": "Cytochrome P450 2C9 (Homo sapiens, UniProt P11712)", "sequence (P11712 whole entry)": "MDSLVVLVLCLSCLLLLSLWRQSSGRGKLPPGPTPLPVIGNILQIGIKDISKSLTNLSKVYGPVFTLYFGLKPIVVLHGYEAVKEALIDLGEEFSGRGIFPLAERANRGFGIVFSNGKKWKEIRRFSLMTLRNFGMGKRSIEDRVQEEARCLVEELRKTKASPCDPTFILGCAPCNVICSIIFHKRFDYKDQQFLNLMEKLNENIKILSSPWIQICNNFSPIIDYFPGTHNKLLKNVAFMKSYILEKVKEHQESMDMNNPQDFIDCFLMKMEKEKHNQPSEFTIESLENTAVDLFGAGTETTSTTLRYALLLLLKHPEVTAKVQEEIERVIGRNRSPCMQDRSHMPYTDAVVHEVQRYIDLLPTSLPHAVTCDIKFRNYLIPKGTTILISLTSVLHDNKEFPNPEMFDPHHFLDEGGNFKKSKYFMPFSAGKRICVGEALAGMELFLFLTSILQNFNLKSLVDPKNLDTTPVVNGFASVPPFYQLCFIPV", "test": "Inhibition of CYP2C9 (unknown origin)", "assay_type": "ADME"}, "[12]": {"test": "Plasma clearance in Beagle dog at 0.5 mg/kg, iv", "assay_type": "ADME, organism-based, Canis lupus familiaris", "set-up": "dose 0.5 mg/kg, route intravenous", "procedure,_shortened": "as §1"}, "Rattus norvegicus [13]": {"tested_on": "Rattus norvegicus", "test": "Toxicity in rat assessed as survival rate changes at 100 mg/kg, po dosed once daily for 2 weeks", "assay_type": "organism-based", "set-up": "dose 100 mg/kg, route oral", "settings": "in vivo, 336 h", "procedure,_shortened": "as §3"}, "Cytochrome P450 2D6": {"target": "Cytochrome P450 2D6 (Homo sapiens, UniProt P10635)", "sequence (P10635 whole entry)": "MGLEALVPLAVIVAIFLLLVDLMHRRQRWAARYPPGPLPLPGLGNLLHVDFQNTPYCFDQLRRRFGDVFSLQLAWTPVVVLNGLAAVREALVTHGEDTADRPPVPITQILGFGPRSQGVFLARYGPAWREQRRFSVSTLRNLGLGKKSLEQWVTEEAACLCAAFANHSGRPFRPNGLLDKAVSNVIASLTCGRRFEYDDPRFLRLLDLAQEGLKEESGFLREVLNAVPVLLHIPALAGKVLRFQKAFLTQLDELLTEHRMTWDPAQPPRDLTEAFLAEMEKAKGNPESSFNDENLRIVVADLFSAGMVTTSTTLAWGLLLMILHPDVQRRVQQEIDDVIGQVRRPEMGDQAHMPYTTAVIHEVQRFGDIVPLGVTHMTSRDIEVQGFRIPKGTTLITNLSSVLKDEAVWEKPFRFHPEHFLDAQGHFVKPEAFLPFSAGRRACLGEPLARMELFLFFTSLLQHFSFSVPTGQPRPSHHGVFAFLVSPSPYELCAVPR", "test": "Inhibition of CYP2D6 (unknown origin)", "assay_type": "ADME"}, "[14]": {"test": "Oral bioavailability in Sprague-Dawley rat at 10 mg/kg", "assay_type": "ADME, organism-based", "settings": "in vivo", "procedure,_shortened": "as §2"}, "Cytochrome P450 3A4": {"target": "Cytochrome P450 3A4 (Homo sapiens, UniProt P08684)", "sequence (P08684 whole entry)": "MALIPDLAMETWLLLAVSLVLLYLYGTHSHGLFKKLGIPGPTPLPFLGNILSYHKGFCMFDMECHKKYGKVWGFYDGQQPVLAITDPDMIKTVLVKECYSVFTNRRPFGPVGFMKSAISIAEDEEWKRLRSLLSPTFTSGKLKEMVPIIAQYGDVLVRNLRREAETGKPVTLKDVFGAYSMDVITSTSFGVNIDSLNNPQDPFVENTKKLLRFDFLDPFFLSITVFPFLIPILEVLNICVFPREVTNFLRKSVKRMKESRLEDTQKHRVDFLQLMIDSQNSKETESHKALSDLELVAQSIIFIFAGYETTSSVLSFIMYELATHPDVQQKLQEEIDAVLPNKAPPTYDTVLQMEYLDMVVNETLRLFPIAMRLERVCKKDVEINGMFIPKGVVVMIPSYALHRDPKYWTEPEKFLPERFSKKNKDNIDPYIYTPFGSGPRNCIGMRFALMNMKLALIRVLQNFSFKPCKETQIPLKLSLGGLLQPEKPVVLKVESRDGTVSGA", "test": "Inhibition of CYP3A4 (unknown origin)", "assay_type": "ADME"}, "[15]": {"test": "Cmax in Beagle dog at 1 mg/kg, po", "assay_type": "ADME, organism-based, Canis lupus familiaris", "set-up": "dose 1 mg/kg, route oral", "settings": "in vivo", "procedure,_shortened": "as §1"}, "Rattus norvegicus [16]": {"tested_on": "Rattus norvegicus", "test": "Toxicity in rat assessed as induction of organ coefficients changes at 100 mg/kg, po dosed once daily for 2 weeks", "assay_type": "organism-based", "set-up": "dose 100 mg/kg, route oral", "settings": "in vivo, 336 h", "procedure,_shortened": "as §3"}, "Cytochrome P450 2C19": {"target": "Cytochrome P450 2C19 (Homo sapiens, UniProt P33261)", "sequence (P33261 whole entry)": "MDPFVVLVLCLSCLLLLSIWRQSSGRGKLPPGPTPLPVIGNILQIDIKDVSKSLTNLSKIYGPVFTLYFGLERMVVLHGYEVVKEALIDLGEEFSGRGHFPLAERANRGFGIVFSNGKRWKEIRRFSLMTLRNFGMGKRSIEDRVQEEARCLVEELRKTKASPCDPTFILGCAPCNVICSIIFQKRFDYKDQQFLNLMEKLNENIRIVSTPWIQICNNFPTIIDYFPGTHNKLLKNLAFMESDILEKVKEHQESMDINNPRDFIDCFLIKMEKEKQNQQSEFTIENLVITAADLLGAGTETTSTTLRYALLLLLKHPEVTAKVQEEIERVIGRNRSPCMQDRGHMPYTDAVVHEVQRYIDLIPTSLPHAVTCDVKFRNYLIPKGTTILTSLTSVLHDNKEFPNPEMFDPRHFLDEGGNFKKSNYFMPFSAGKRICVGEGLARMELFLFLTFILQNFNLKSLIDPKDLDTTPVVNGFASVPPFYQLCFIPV", "test": "Inhibition of CYP2C19 (unknown origin)", "assay_type": "ADME"}, "Rattus norvegicus [17]": {"tested_on": "Rattus norvegicus", "test": "Toxicity in rat assessed as induction of food intake changes at 100 mg/kg, po dosed once daily for 2 weeks", "assay_type": "organism-based", "set-up": "dose 100 mg/kg, route oral", "settings": "in vivo, 336 h", "procedure,_shortened": "as §3"}, "Cytochrome P450 2C8": {"target": "T2, Cytochrome P450 2C8 (Homo sapiens, UniProt P10632)", "T2 sequence (P10632 whole entry)": "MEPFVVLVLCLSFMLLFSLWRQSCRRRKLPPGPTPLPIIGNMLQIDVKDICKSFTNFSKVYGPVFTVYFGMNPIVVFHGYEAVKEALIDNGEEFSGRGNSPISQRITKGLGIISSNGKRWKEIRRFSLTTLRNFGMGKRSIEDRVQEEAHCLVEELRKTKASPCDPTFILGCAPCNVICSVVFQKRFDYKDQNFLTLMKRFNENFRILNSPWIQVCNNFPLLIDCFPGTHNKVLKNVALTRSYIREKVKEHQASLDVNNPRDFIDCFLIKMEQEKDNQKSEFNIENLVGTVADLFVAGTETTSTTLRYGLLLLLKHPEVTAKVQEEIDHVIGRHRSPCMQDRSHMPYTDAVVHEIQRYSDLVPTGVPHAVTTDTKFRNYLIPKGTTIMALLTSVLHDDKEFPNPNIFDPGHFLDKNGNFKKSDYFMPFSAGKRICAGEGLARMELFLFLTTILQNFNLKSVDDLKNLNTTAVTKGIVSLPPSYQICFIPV", "test": "Inhibition of CYP2C8 (unknown origin)", "assay_type": "ADME"}, "Rattus norvegicus [18]": {"tested_on": "Rattus norvegicus", "test": "Toxicity in rat assessed as survival rate changes at 50 mg/kg, po dosed once daily for 2 weeks", "assay_type": "organism-based", "set-up": "dose 50 mg/kg, route oral", "settings": "in vivo, 336 h", "procedure,_shortened": "as §3"}, "[19]": {"test": "Elimination half life in Beagle dog at 0.5 mg/kg, iv", "assay_type": "ADME, organism-based, Canis lupus familiaris", "set-up": "dose 0.5 mg/kg, route intravenous", "settings": "in vivo", "procedure,_shortened": "as §1"}}, "data": [{"smiles": "O=C(NC[C@@H]1OC(=O)N2c3ccc(N4CCOCC4=O)cc3OC[C@@H]12)c1ccc(Cl)s1", "values": [{"measurement": "Activity", "setting": "V79", "value": "Non-toxic"}, {"measurement": "Tmax", "setting": "[1]", "value": 0.5, "unit": "h"}, {"measurement": "AUC(0-inf)", "setting": "[2]", "value": 15300, "unit": "ng·h/mL"}, {"measurement": "Activity", "setting": "Rattus norvegicus [3]", "value": "Non-toxic"}, {"measurement": "Activity", "setting": "Rattus norvegicus [4]", "value": "Non-toxic"}, {"measurement": "IC50", "setting": "Coagulation factor IX", "value": "> 100", "unit": "µM"}, {"measurement": "AUC(0-inf)", "setting": "[5]", "value": 1530, "unit": "ng·h/mL"}, {"measurement": "AUC(0-inf)", "setting": "[6]", "value": 33000, "unit": "ng·h/mL"}, {"measurement": "half-life", "setting": "[7]", "value": 2, "unit": "h"}, {"measurement": "Activity", "setting": "Rattus norvegicus [8]", "value": "Non-toxic"}, {"measurement": "ED50", "setting": "Rattus norvegicus [9]", "value": 5.28, "unit": "mg/kg"}, {"measurement": "IC50", "setting": "Coagulation factor VII", "value": "> 100", "unit": "µM"}, {"measurement": "IC50", "setting": "Coagulation factor X", "value": 0.00341, "unit": "µM"}, {"measurement": "Activity", "setting": "Rattus norvegicus [10]", "value": "Non-toxic"}, {"measurement": "IC50", "setting": "Prothrombin", "value": "> 100", "unit": "µM"}, {"measurement": "bioavailability", "setting": "[11]", "value": 92, "unit": "%"}, {"measurement": "IC50", "setting": "Cytochrome P450 2C9", "value": 43.2, "unit": "µM"}, {"measurement": "clearance", "setting": "[12]", "value": 6.67, "unit": "mL/min/kg"}, {"measurement": "Activity", "setting": "Rattus norvegicus [13]", "value": "Non-toxic"}, {"measurement": "IC50", "setting": "Cytochrome P450 2D6", "value": "> 200", "unit": "µM"}, {"measurement": "bioavailability", "setting": "[14]", "value": 63.7, "unit": "%"}, {"measurement": "IC50", "setting": "Cytochrome P450 3A4", "value": 85.1, "unit": "µM"}, {"measurement": "Cmax", "setting": "[15]", "value": 530, "unit": "ng/mL"}, {"measurement": "Activity", "setting": "Rattus norvegicus [16]", "value": "Non-toxic"}, {"measurement": "IC50", "setting": "Cytochrome P450 2C19", "value": "> 200", "unit": "µM"}, {"measurement": "Activity", "setting": "Rattus norvegicus [17]", "value": "Non-toxic"}, {"measurement": "IC50", "setting": "Cytochrome P450 2C8", "value": 99.7, "unit": "µM"}, {"measurement": "Activity", "setting": "Rattus norvegicus [18]", "value": "Non-toxic"}, {"measurement": "half-life", "setting": "[19]", "value": 3.1, "unit": "h"}]}]}
